According to ChEMBL document CHEMBL3784971, “Synthesis, characterization, antimicrobial and biofilm inhibitory studies of new esterquats” (Bioorg Med Chem Lett, 2016):
Converted amounts (≈) assume the structure as drawn.

Columns and labels:
Staphylococcus aureus [1] = assay: Antimicrobial activity against Staphylococcus aureus MTCC 96 assessed as growth inhibition after 24 hrs by agar well diffusion method; format: functional; conditions: MTCC 96, 24 h
Bacillus subtilis [2] = assay: Antimicrobial activity against Bacillus subtilis MTCC 121 assessed as growth inhibition after 24 hrs by agar well diffusion method; format: functional; conditions: MTCC 121, 24 h
Staphylococcus aureus [3] = assay: Antimicrobial activity against Staphylococcus aureus MLS16 MTCC 2940 assessed as growth inhibition after 24 hrs by agar well diffusion method; format: functional; conditions: MLS16 MTCC 2940, 24 h
Micrococcus luteus [4] = assay: Antimicrobial activity against Micrococcus luteus MTCC 2470 assessed as growth inhibition after 24 hrs by agar well diffusion method; format: functional; conditions: MTCC 2470, 24 h
Raoultella planticola [5] = assay: Antimicrobial activity against Klebsiella planticola MTCC 530 assessed as growth inhibition after 24 hrs by agar well diffusion method; format: functional; conditions: MTCC 530, 24 h
Escherichia coli [6] = assay: Antimicrobial activity against Escherichia coli MTCC 739 assessed as growth inhibition after 24 hrs by agar well diffusion method; format: functional; conditions: MTCC 739, 24 h
Pseudomonas aeruginosa = assay: Antimicrobial activity against Pseudomonas aeruginosa MTCC 2453 assessed as growth inhibition after 24 hrs by agar well diffusion method; format: functional; conditions: MTCC 2453, 24 h
Candida albicans = assay: Antimicrobial activity against Candida albicans MTCC 3017 assessed as growth inhibition after 24 hrs by agar well diffusion method; format: functional; conditions: MTCC 3017, 24 h
Staphylococcus aureus [7] = assay: Bactericidal activity against Staphylococcus aureus MTCC 96 after 24 hrs by serial dilution method; format: functional; conditions: MTCC 96, 24 h
Bacillus subtilis [8] = assay: Bactericidal activity against Bacillus subtilis MTCC 121 after 24 hrs by serial dilution method; format: functional; conditions: MTCC 121, 24 h
Staphylococcus aureus [9] = assay: Bactericidal activity against Staphylococcus aureus MLS16 MTCC 2940 after 24 hrs by serial dilution method; format: functional; conditions: MLS16 MTCC 2940, 24 h
Micrococcus luteus [10] = assay: Bactericidal activity against Micrococcus luteus MTCC 2470 after 24 hrs by serial dilution method; format: functional; conditions: MTCC 2470, 24 h
Raoultella planticola [11] = assay: Bactericidal activity against Klebsiella planticola MTCC 530 after 24 hrs by serial dilution method; format: functional; conditions: MTCC 530, 24 h
Escherichia coli [12] = assay: Bactericidal activity against Escherichia coli MTCC 739 after 24 hrs by serial dilution method; format: functional; conditions: MTCC 739, 24 h
Staphylococcus aureus [13] = assay: Antibiofilm activity against Staphylococcus aureus MTCC 96 after 24 hrs by crystal violet staining based assay; format: functional, organism-based; conditions: MTCC 96, 24 h
How it was run: (§1)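 Biofilm inhibition tested for amine esters and esterquats. IC50 values (µg/mL) are the mean of three determinations, with ciprofloxacin as reference.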

Micrococcus luteus [14] = assay: Antibiofilm activity against Micrococcus luteus MTCC 2470 after 24 hrs by crystal violet staining based assay; format: functional, organism-based; conditions: MTCC 2470, 24 h; how it was run: as §1

## CCCCCCN(CCCCCCCCCCC(=O)OC)CCCCCCCCCCC(=O)OC
Staphylococcus aureus [1]
  MIC: 31.2 µg/mL (≈ 62.7 µM)
Bacillus subtilis [2]
  MIC: 62.5 µg/mL (≈ 126 µM)
Staphylococcus aureus [3]
  MIC: 62.5 µg/mL (≈ 126 µM)
Micrococcus luteus [4]
  MIC: 31.2 µg/mL (≈ 62.7 µM)
Raoultella planticola [5]
  MIC: > 125 µg/mL
Escherichia coli [6]
  MIC: > 125 µg/mL
Pseudomonas aeruginosa
  MIC: > 125 µg/mL
Candida albicans
  MIC: > 125 µg/mL
Staphylococcus aureus [7]
  MBC: 62.5 µg/mL (≈ 126 µM)
Bacillus subtilis [8]
  MBC: > 125 µg/mL
Staphylococcus aureus [9]
  MBC: > 125 µg/mL
Micrococcus luteus [10]
  MBC: 62.5 µg/mL (≈ 126 µM)
Raoultella planticola [11]
  MBC: > 125 µg/mL
Escherichia coli [12]
  MBC: > 125 µg/mL
Staphylococcus aureus [13]
  IC50: 20.1 µg/mL (≈ 40.4 µM)
Micrococcus luteus [14]
  IC50: 18.6 µg/mL (≈ 37.4 µM)

## CCCCCCCCCCCC[N+](C)(CCCCCCCCCCC(=O)OC)CCCCCCCCCCC(=O)OC.[Cl-]
Staphylococcus aureus [1]
  MIC: > 125 µg/mL
Bacillus subtilis [2]
  MIC: > 125 µg/mL
Staphylococcus aureus [3]
  MIC: > 125 µg/mL
Micrococcus luteus [4]
  MIC: > 125 µg/mL
Raoultella planticola [5]
  MIC: > 125 µg/mL
Escherichia coli [6]
  MIC: > 125 µg/mL
Pseudomonas aeruginosa
  MIC: > 125 µg/mL
Candida albicans
  MIC: > 125 µg/mL
Staphylococcus aureus [7]
  MBC: > 125 µg/mL
Bacillus subtilis [8]
  MBC: > 125 µg/mL
Staphylococcus aureus [9]
  MBC: > 125 µg/mL
Micrococcus luteus [10]
  MBC: > 125 µg/mL
Raoultella planticola [11]
  MBC: > 125 µg/mL
Escherichia coli [12]
  MBC: > 125 µg/mL

## CCCCCCCCCCCCCCCCCCN(CCCCCCCCCCC(=O)OC)CCCCCCCCCCC(=O)OC
Staphylococcus aureus [1]
  MIC: > 125 µg/mL
Bacillus subtilis [2]
  MIC: > 125 µg/mL
Staphylococcus aureus [3]
  MIC: > 125 µg/mL
Micrococcus luteus [4]
  MIC: > 125 µg/mL
Raoultella planticola [5]
  MIC: > 125 µg/mL
Escherichia coli [6]
  MIC: > 125 µg/mL
Pseudomonas aeruginosa
  MIC: > 125 µg/mL
Candida albicans
  MIC: > 125 µg/mL
Staphylococcus aureus [7]
  MBC: > 125 µg/mL
Bacillus subtilis [8]
  MBC: > 125 µg/mL
Staphylococcus aureus [9]
  MBC: > 125 µg/mL
Micrococcus luteus [10]
  MBC: > 125 µg/mL
Raoultella planticola [11]
  MBC: > 125 µg/mL
Escherichia coli [12]
  MBC: > 125 µg/mL
